# Results gathered from unrelated publications.
# Each line is one published result; the experiments were not run side by side.
# Target: Serine/threonine-protein kinase Chk1 (CHEK1, Homo sapiens, UniProt O14757)
# Residues used in one study (O14757 1-476): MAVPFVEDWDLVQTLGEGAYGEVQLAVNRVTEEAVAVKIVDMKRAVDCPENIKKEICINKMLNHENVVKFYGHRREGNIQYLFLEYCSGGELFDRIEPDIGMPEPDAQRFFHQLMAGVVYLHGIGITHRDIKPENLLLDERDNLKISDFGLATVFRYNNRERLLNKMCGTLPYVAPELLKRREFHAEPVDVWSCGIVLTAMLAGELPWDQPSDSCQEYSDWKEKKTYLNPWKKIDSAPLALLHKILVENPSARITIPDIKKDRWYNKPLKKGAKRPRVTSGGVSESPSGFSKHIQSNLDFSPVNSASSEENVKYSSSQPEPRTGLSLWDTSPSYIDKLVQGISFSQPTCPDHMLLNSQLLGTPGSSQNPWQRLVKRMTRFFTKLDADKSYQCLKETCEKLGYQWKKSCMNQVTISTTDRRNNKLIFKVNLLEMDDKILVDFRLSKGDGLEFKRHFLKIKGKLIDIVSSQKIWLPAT
SMILES,test,conditions,remaining binding [%]
N#Cc1ccccc1CSc1nnc2c(n1)[nH]c1ccccc12,"binding, competition with immobilised ligand",10 µM,87
N[C@@H]1CCN(c2nccc(-c3cnn4ncccc34)n2)C1,binding,1 µM,100
C[C@@H]1CN(c2ccc3ncc(-c4ccc5[nH]nc(C6CC6)c5c4)n3n2)C[C@H](C)O1,"binding, competition with immobilised ligand",0.5 µM,100
CCN1CCN(Cc2ccc(C(=O)Nc3ccc(C)c(Oc4ccc5c(c4)CC(=O)N5)c3)cc2C(F)(F)F)CC1,"binding, competition with immobilised ligand",1 µM,100
O=C(c1ccc(Nc2ncc(Cl)c(-c3ccc(Cl)s3)n2)cc1)N1CCC(N2CCCC2)CC1,"binding, competition with immobilised ligand",1 µM,37
COc1ccnn2ncc(-c3ccnc(N(C)C)n3)c12,binding,1 µM,94
O=C(NCC1CCOCC1)c1n[nH]cc1NC(=O)c1c(F)cccc1F,"binding, competition with immobilised ligand",1 µM,100
F[C@@H]1CCN(c2nccc(-c3cnn4ncccc34)n2)C1,binding,1 µM,92
CC(C)CC(=O)N1CCc2nc(-c3ccc(Br)cc3)nc(N(C)Cc3ccccc3)c2C1,"cell-free assay, competition with immobilised ligand",0.1 µM,100
Nc1ncc2c(n1)-c1c([nH]c3ccc(C#CC4CC4)cc13)CCCC2,"binding, competition with immobilised ligand",1 µM,97
Cc1cc(C)c(-n2ccn3nc(-c4cccnc4)cc23)cc1NC(=O)c1cc(C#N)cc(S(F)(F)(F)(F)F)c1,"cell-free assay, competition with immobilised ligand",0.1 µM,86
Cc1cnn2ncc(-c3ccnc(N(C)C)n3)c2c1,binding,1 µM,100
O=C(NCCCN1CCOCC1)c1ccc(Nc2ncc(Cl)c(-c3ccc(Cl)s3)n2)cc1,"binding, competition with immobilised ligand",1 µM,57
O=C(NCCCC1CCCCC1)c1ccc(CNC(=O)c2cnn(-c3ccccc3)c2C(F)(F)F)cc1,"cell-free assay, competition with immobilised ligand",0.1 µM,100
CC(C)(C)c1ccc(-c2nc(CBr)nn2-c2cccc(O)c2)cc1,"cell-free assay, competition with immobilised ligand",10 µM,86
CC(=O)Nc1c(C(C)=O)c(=O)n(C)c2nc(-c3ccc(Cl)cc3Cl)c(-c3ccc(Cl)cc3)cc12,"cell-free assay, competition with immobilised ligand",1 µM,100
C[C@H]1CCN(c2nccc(-c3cnn4ncccc34)n2)C1,binding,1 µM,76
Cc1cc(-n2nc(Cc3cc(F)cc(C(F)(F)F)c3)nc2C)ccc1C(N)=O,"cell-free assay, competition with immobilised ligand",1 µM,100
CC1CCCN1c1nccc(-c2cnn3ncccc23)n1 (centres unmarked),binding,1 µM,99
CN(C)C(=O)Cn1cc(-c2nc([C@@](C)(c3ccc(-c4cnc(N)nc4)cc3)C3CC3)no2)cn1,"cell-free assay, competition with immobilised ligand",1 µM,85
O=C(c1ccc(Nc2nccc(-c3cc4ccccc4s3)n2)cc1)N1CCC(N2CCCC2)CC1,"binding, competition with immobilised ligand",1 µM,100
CCc1ccccc1C(=O)Nc1n[nH]c2c(C)c(F)c(C3C(C#N)=C(C)N(C)C(C)=C3C#N)cc12,"cell-free assay, competition with immobilised ligand",1 µM,91
COc1cnc(Nc2cccc(S(N)(=O)=O)c2)nc1N1CCN(c2ccccc2)C(=O)C1,"binding, competition with immobilised ligand",1 µM,100
